According to ChEMBL document CHEMBL1147809, “Tumor-cell-targeted methionine-enkephalin analogues containing unnatural amino acids: design, synthesis, and in vitro antitumor activity” (2006):
*1 amine or outer side, *2 acyl side, *3 side chain or, on linkers, in order; H or OH if unused. Where a SMILES comes first, the peptide text is derived from it. [ ]: non-standard residue; d: D form. X2 = O=C(C1(N[*:1])C2CC3CC(C2)CC1C3)[*:2]

The compounds below were run on HeLa (assay: Antiproliferative activity against human HeLa cell line at 1000 uM relative to control).
Format: functional
How it was run: (§1)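 Cells from ATCC grown as monolayers in DMEM with 10% FBS, 2 mM glutamine, penicillin/streptomycin, 37 °C, 5% CO2. Seeded at 2 × 10^4 cells/mL, and after 24 h the medium was replaced with fresh medium containing compound (water/10% DMSO stock, PBS working dilutions 10^-3 to 10^-6 M). Exposure was 72 h, then MTT read-out. Growth % = (A_peptide − A_blank)/(A_control − A_blank) × 100, with inhibition taken relative to untreated cells. Values are means of three experiments run in triplicate.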

With `CSCC[C@H](NC(=O)[C@H](Cc1ccccc1)NC(=O)CNC(=O)CNC(=O)[C@@H](N)Cc1ccc(O)cc1)C(=O)NC1(C(=O)O)C2CC3CC(C2)CC1C3` (stereo partly drawn) (H-YGGFM[X2]-OH) as the compound, how does the inhibition at 1000 µM read?
Its inhibition at 1000 µM is 9.3%.

The compounds below were run on HBL (assay: Antiproliferative activity against human HBL cell line at 10 uM relative to control).
Format: functional
How it was run: as §1

How did the inhibition at 10 µM turn out when `CSCC[C@H](NC(=O)[C@H](Cc1ccccc1)NC(=O)CNC(=O)CNC(=O)[C@@H](N)Cc1ccc(O)cc1)C(=O)NC1(C(=O)O)C2CC3CC(C2)CC1C3` (stereo partly drawn) (H-YGGFM[X2]-OH) was run?
The inhibition at 10 µM was 70.7%.

The compounds below were run on HBL (assay: Antiproliferative activity against human HBL cell line at 1000 uM relative to control).
Format: functional
How it was run: as §1

With `CSCC[C@H](NC(=O)[C@H](Cc1ccccc1)NC(=O)CNC(=O)CNC(=O)[C@@H](N)Cc1ccc(O)cc1)C(=O)NC1(C(=O)O)C2CC3CC(C2)CC1C3` (stereo partly drawn) (H-YGGFM[X2]-OH) as the compound, how does the inhibition at 1000 µM read?
Its inhibition at 1000 µM is 34.4%.

The compounds below were run on HT-29 (assay: Antiproliferative activity against human HT29 cell line at 1000 uM relative to control).
Format: functional
How it was run: as §1

`CSCC[C@H](NC(=O)[C@H](Cc1ccccc1)NC(=O)CNC(=O)CNC(=O)[C@@H](N)Cc1ccc(O)cc1)C(=O)NC1(C(=O)O)C2CC3CC(C2)CC1C3` (stereo partly drawn) (H-YGGFM[X2]-OH) was tested. Which inhibition at 1000 µM did it give?
Its inhibition at 1000 µM is 9.2%.

The compounds below were run on Caco-2 (assay: Antiproliferative activity against human Caco-2 cell line at 10 uM relative to control).
Format: functional
How it was run: as §1

`CSCC[C@H](NC(=O)[C@H](Cc1ccccc1)NC(=O)CNC(=O)CNC(=O)[C@@H](N)Cc1ccc(O)cc1)C(=O)NC1(C(=O)O)C2CC3CC(C2)CC1C3` (stereo partly drawn) (H-YGGFM[X2]-OH) was tested. Which inhibition at 10 µM did it give?
The inhibition at 10 µM was 11.1%.

What follows are compounds tested on Caco-2 (assay: Antiproliferative activity against human Caco-2 cell line at 1000 uM relative to control).
Format: functional
How it was run: as §1

With `CSCC[C@H](NC(=O)[C@H](Cc1ccccc1)NC(=O)CNC(=O)CNC(=O)[C@@H](N)Cc1ccc(O)cc1)C(=O)NC1(C(=O)O)C2CC3CC(C2)CC1C3` (stereo partly drawn) (H-YGGFM[X2]-OH) as the compound, how does the inhibition at 1000 µM read?
Its inhibition at 1000 µM is 47%.

Each compound was assayed on MCF7 (assay: Antiproliferative activity against human MCF7 cell line at 10 uM relative to control).
Format: functional
How it was run: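 MTT assay on monolayer cells grown in DMEM with 10% FBS, 2 mM glutamine, penicillin and streptomycin, at 37 °C in 5% CO2. Cells were plated at 2 × 10^4 cells/mL on day 0. After 24 h the medium was replaced with fresh medium containing compound (working dilutions in PBS from 10% DMSO/water stock), then incubated 72 h. Percent growth inhibition was calculated against untreated cells after blank subtraction. Values are means of three experiments run in triplicate.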

Which inhibition at 10 µM does the source give for `CSCC[C@H](NC(=O)[C@H](Cc1ccccc1)NC(=O)CNC(=O)CNC(=O)[C@@H](N)Cc1ccc(O)cc1)C(=O)NC1(C(=O)O)C2CC3CC(C2)CC1C3` (stereo partly drawn) (H-YGGFM[X2]-OH) here?
Its inhibition at 10 µM is 7.1%.

The compounds below were run on MCF7 (assay: Antiproliferative activity against human MCF7 cell line at 100 uM relative to control).
Format: functional
How it was run: as §1

`CSCC[C@H](NC(=O)[C@H](Cc1ccccc1)NC(=O)CNC(=O)CNC(=O)[C@@H](N)Cc1ccc(O)cc1)C(=O)NC1(C(=O)O)C2CC3CC(C2)CC1C3` (stereo partly drawn) (H-YGGFM[X2]-OH) was tested. Which inhibition at 100 µM did it give?
The inhibition at 100 µM was 6.9%.

What follows are compounds tested on MCF7 (assay: Antiproliferative activity against human MCF7 cell line at 1000 uM relative to control).
Format: functional
How it was run: as §1

For `CSCC[C@H](NC(=O)[C@H](Cc1ccccc1)NC(=O)CNC(=O)CNC(=O)[C@@H](N)Cc1ccc(O)cc1)C(=O)NC1(C(=O)O)C2CC3CC(C2)CC1C3` (stereo partly drawn) (H-YGGFM[X2]-OH), which inhibition at 1000 µM is on record?
The inhibition at 1000 µM was 25.9%.

The compounds below were run on HEp-2 (assay: Antiproliferative activity against human HEp2 cell line at 10 uM relative to control).
Format: functional
How it was run: as §1

How did the inhibition at 10 µM turn out when `CSCC[C@H](NC(=O)[C@H](Cc1ccccc1)NC(=O)CNC(=O)CNC(=O)[C@@H](N)Cc1ccc(O)cc1)C(=O)NC1(C(=O)O)C2CC3CC(C2)CC1C3` (stereo partly drawn) (H-YGGFM[X2]-OH) was run?
The inhibition at 10 µM was 3.9%.

Each compound was assayed on HEp-2 (assay: Antiproliferative activity against human HEp2 cell line at 1000 uM relative to control).
Format: functional
How it was run: as §1

Which inhibition at 1000 µM does the source give for `CSCC[C@H](NC(=O)[C@H](Cc1ccccc1)NC(=O)CNC(=O)CNC(=O)[C@@H](N)Cc1ccc(O)cc1)C(=O)NC1(C(=O)O)C2CC3CC(C2)CC1C3` (stereo partly drawn) (H-YGGFM[X2]-OH) here?
The inhibition at 1000 µM was 45%.

Each compound was assayed on MCF7 (assay: Antiproliferative activity against human MCF7 cell line at 1 uM relative to control).
Format: functional
How it was run: as §1

With `CSCC[C@H](NC(=O)[C@H](Cc1ccccc1)NC(=O)CNC(=O)CNC(=O)[C@@H](N)Cc1ccc(O)cc1)C(=O)NC1(C(=O)O)C2CC3CC(C2)CC1C3` (stereo partly drawn) (H-YGGFM[X2]-OH) as the compound, how does the inhibition at 1 µM read?
Its inhibition at 1 µM is 2.2%.

Each compound was assayed on HBL (assay: Antiproliferative activity against human HBL cell line at 1 uM relative to control).
Format: functional
How it was run: as §1

`CSCC[C@H](NC(=O)[C@H](Cc1ccccc1)NC(=O)CNC(=O)CNC(=O)[C@@H](N)Cc1ccc(O)cc1)C(=O)NC1(C(=O)O)C2CC3CC(C2)CC1C3` (stereo partly drawn) (H-YGGFM[X2]-OH) was tested. Which inhibition at 1 µM did it give?
Its inhibition at 1 µM is 4.1%.
